Results reported in ChEMBL document CHEMBL1154340, “Biphenyls from Berberis koreana” (J Nat Prod, 2009).

Assays:
SK-MEL-2 = test: Cytotoxicity against human SK-MEL-2 cells by SRB assay; type: functional, cell-based
A549 = test: Cytotoxicity against human A549 cells by SRB assay; type: functional, cell-based
BV-2 = test: Antiinflammatory activity in mouse BV2 cells assessed as effect on LPS-stimulated nitrite accumulation after 24 hrs by Griess reagent method; type: functional, cell-based; conditions: BV-2, 24 h
Method in brief: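 Nitrite, the stable NO oxidation product, measured in culture supernatant by Griess reaction: 50 µL supernatant mixed with equal volume of reagent (1% sulfanilamide, 0.1% N-1-naphthylethylenediamine dihydrochloride in 5% phosphoric acid). Absorbance at 540 nm read after 10 min. Sodium nitrite standard used for quantitation. L-NMMA served as positive control. IC50 values reported.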

SK-OV-3 = test: Cytotoxicity against human SKOV3 cells by SRB assay; type: functional, cell-based
HCT-15 = test: Cytotoxicity against human HCT15 cells by SRB assay; type: functional, cell-based
[1] = Cytotoxicity against mouse BV2 cells by MTT assay; type: cell-based; conditions: bv-2
Method in brief: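 Viability of the same cultures determined by MTT (3-[4,5-dimethylthiazol-2-yl]-2,5-diphenyltetrazolium bromide) assay.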

Row | Structure (SMILES) | IC50 (SK-MEL-2) | IC50 (A549) | IC50 (BV-2) | IC50 (SK-OV-3) | IC50 (HCT-15) | Activity [1]
1 | COc1cc(-c2ccccc2O)cc(OC)c1OC | > 10 µM | > 10 µM | 50.6 µM | > 10 µM | > 10 µM | –
2 | COc1cc(OC)cc(-c2ccccc2O)c1 | > 10 µM | > 10 µM | 32.1 µM | > 10 µM | > 10 µM | –
3 | COc1cc(-c2ccccc2)cc(O)c1O | > 10 µM | > 10 µM | – | > 10 µM | > 10 µM | –
4 | COc1cc(-c2ccccc2O)cc(OC)c1O | > 10 µM | > 10 µM | – | > 10 µM | > 10 µM | –
5 | COc1cc2c(oc3cc(O)ccc32)c(OC)c1O | > 10 µM | > 10 µM | – | > 10 µM | > 10 µM | –
6 | COc1cc2c(oc3cccc(O)c32)c(OC)c1O | > 10 µM | > 10 µM | – | > 10 µM | > 10 µM | –
7 | COc1ccc2c(oc3c(OC)c(OC)c(O)cc32)c1O | > 10 µM | > 10 µM | 33 µM | > 10 µM | > 10 µM | –
8 | COc1cc(OC)cc(-c2ccc(O)cc2)c1 | > 10 µM | > 10 µM | – | > 10 µM | > 10 µM | –
9 | COc1cc(O)cc(-c2ccccc2)c1 | > 10 µM | > 10 µM | – | > 10 µM | > 10 µM | –
10 | COc1cc(OC)cc(-c2ccccc2)c1 | > 10 µM | > 10 µM | – | > 10 µM | > 10 µM | –
11 | COc1cc(-c2ccccc2)cc(OC)c1O [AUCUPARIN] | > 10 µM | > 10 µM | – | > 10 µM | > 10 µM | –
12 | COc1cc(-c2ccccc2)cc(Oc2c(OC)cc([C@@H](O)[C@H](O)CO)cc2OC)c1O [BERBEKORIN A] | 4.4 µM | 8.2 µM | – | – | 7 µM | Toxic
13 | COc1cc2c(oc3ccccc32)c(OC)c1O [ERIOBOFURAN] | > 10 µM | > 10 µM | – | > 10 µM | > 10 µM | –
14 | COc1cc(-c2ccccc2)cc(OC)c1OC [METHOXY AUCUPARIN] | > 10 µM | > 10 µM | 21.9 µM | > 10 µM | > 10 µM | –
